From PubChem BioAssay
SENP1 FRET inh – blocks the human SENP1 SUMO protease catalytic domain; Q9P0U3; recombinant SENP1 catalytic domain, CyPet-SUMO1-YPet FRET cleavage; inhibition, % at 10 µM; 0.21% of 360,000 active; AID 624204;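 active = inhibition at least 30% at 10 µM, raw YFP signal under a set limit, fluorescence ratio 0.5 to 1.5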;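 note: 0% = enzyme with DMSO and 100% = no enzyme wells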
Target sequence (Q9P0U3 419-644 limits assumed): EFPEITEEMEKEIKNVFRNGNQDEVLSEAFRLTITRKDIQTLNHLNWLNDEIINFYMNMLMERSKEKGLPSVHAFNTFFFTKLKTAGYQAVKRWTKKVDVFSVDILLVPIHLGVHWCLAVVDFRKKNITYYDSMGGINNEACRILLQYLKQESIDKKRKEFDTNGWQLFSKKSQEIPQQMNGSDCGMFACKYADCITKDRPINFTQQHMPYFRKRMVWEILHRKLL
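Controls: no-enzyme wells low, DMSO-plus-enzyme wells high control. Test system: human recombinant His6-tagged SENP1 catalytic domain enzyme. Reagent: SFCypet-SUMO1-SFYpet FRET protein substrate, 25 nM final. Doses: one dose per compound, 10 µM, 0.5% DMSO. Detection: FRET, CFP and YFP emission. Timing: 50 min reaction at room temperature.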
SENP8 block-1 – SENP8 protease inhibition. Q96LD8. purified SENP8, Z-RLRGG-aminoluciferin cleavage, luminescence. inhibition, % at 10 µM. 1.2% of 330,000 active; in the data active = inhibition above about 50%
SENP8 block-2 – inhibitors of human SENP8 protease | inhibition, % at 20 µM | Q96LD8 | 0.64% of 360,000 active | recombinant SENP8, Nedd8 substrate fluorescence; in the data active = inhibition mostly above about 40%, no sharp cut-off; inactive = mostly below about 27%
UCH37 DUB inh – human UCH37 deubiquitinating enzyme inhibition; Q9Y5K5; purified proteasome/UCH37, Ub-AMC cleavage fluorescence; inhibition, % (no concentration beside the values); 0.33% of 330,000 active; AID 588478;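 active = mean inhibition over replicate wells above about 20%, limit read from the data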;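 note: 0% = compound-free wells with enzyme and 100% = wells lacking proteasome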
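system = Proteasome-associated human UCH37 deubiquitinase | amount = 0.15 nM proteasome as dispensed | medium = pH 7.4 Tris-HCl (50 mM) with ovalbumin, ATP-MgCl2, DTT | incubation = 30 min preincubation with enzyme, 25 min cleavage at room temperature | detection = AMC fluorescence 355/460 nm | read-out basis = percent inhibition | controls = no-proteasome and no-compound wells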
SENP6 block – inhibitors of human SENP6 protease; Q9GZR1; Recombinant SENP6 catalytic domain, aminoluciferin luminescence; inhibition, % at 10 µM; 1.8% of 330,000 active; AID 2599;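 active = inhibition above about 50% at the single tested dose, limit read from the data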;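 note: plate controls were DMSO wells with enzyme for no effect and DMSO wells lacking enzyme for full effect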
Target sequence (Q9GZR1 628-1112 limits assumed): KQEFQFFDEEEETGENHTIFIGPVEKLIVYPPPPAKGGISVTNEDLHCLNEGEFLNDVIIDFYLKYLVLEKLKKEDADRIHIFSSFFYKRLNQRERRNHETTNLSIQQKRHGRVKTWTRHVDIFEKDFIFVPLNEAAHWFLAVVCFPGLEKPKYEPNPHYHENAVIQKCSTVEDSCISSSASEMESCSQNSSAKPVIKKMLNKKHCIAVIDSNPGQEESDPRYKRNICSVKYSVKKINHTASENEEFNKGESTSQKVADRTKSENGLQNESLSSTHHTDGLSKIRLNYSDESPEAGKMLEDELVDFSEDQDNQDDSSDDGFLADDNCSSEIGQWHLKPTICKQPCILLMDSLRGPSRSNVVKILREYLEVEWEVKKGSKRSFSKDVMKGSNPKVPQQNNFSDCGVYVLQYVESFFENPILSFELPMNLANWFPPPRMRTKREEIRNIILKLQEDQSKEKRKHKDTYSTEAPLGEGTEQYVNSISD
SENP7 inh – SENP7 protease inhibition. 1.5% of 330,000 active. recombinant SENP7, Z-RLRGG-aminoluciferin luminescence, 40 min. AID 434973. inhibition, % at 5 µM;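 active = inhibition above about 50% at the single test dose, limit read from the data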;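 note: plate controls were DMSO with enzyme for no effect and no enzyme buffer wells for full effect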
SENP8 conf – confirmation of human SENP8 protease inhibitors; AID 488912; Recombinant SENP8, Z-RLRGG-aminoluciferin luminescence, 60 min; 40% of 6,200 active; inhibition, % at 12.5 µM; shares compounds with SENP7 inh;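 active = mean inhibition across replicates above about 50%, limit read from the data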
SENP6 confirm – confirmation of human SENP6 protease inhibitors | shares compounds with SENP7 inh | recombinant SENP6, Z-RLRGG-aminoluciferin luminescence | inhibition, % at 12.5 µM | 58% of 6,200 active | AID 488915
SENP7 conf – confirmation of human SENP7 protease inhibitors. inhibition, % at 12.5 µM. 69% of 6,200 active. AID 488917. recombinant SENP7, Z-RLRGG-aminoluciferin luminescence, 40 min. shares compounds with SENP7 inh
Casp3 select – inhibits human caspase-3 in SENP selectivity test; shares compounds with SENP7 inh; purified caspase-3, Z-DEVD-aminoluciferin luminescence, 60 min; inhibition, % at 12.5 µM; 60% of 6,200 active; AID 488918;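 active = mean inhibition above about 50%, limit read from the data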;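 note: plate controls were enzyme with DMSO for no effect and wells without caspase-3 for full effect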
Luc interf – luminescence interference (SENP counter-screen); Pre-incubated SENP8/Z-RLRGG-aminoluciferin, luciferase luminescence interference; 39% of 6,200 active; inhibition, % at 12.5 µM; shares compounds with SENP7 inh; AID 488919;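 active = mean inhibition above about 50% when retested at one dose, limit read from the data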;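 note: plate controls were DMSO wells with completed reaction for no effect and substrate without enzyme for full effect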
* hit, by the source's call; i = inactive; / = no result given; ! = repeats disagree. In the library only some 2.6% were active in any assay of this set; here they are far more common.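 Rule for the calls, unless noted: active = mean inhibition above about 50% in the one-dose retest (limit read from the data); inactive = the rest.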

SMILES	SENP1 FRET inh	SENP8 block-1	SENP8 block-2	UCH37 DUB inh	SENP6 block	SENP7 inh	SENP8 conf	SENP6 confirm	SENP7 conf	Casp3 select	Luc interf
COc1ccc(CN2C(=O)c3ccccc3C(C=NOCc3ccc(F)cc3)C2=O)cc1 (centres undefined)	/	/	/	-15	/	/	/	/	/	/	/
CCOc1cc(CNc2ccc3cn[nH]c3c2)ccc1OC	-78	53*	-213	-7	68*	59*	10	41	5	0	-4
Nc1nn(-c2cccc(F)n2)cc1-c1ccc(Cl)cc1	1	52*	-3	4	62*	88*	16	21	48	32	8
Cc1ccc2nc(-c3ccc(O)cc3)oc2c1	0	85*	-407	/	85*	74*	84*	84*	94*	68*	24
O=C(C1CCCCC1)N1CCCc2ccccc21	-2	3	20	-2	0	1	/	/	/	/	/
O=C(Nc1ccc(N2CCCCC2)cc1)c1ccccc1	0	75*	14	1	84*	90*	5	85*	98*	92*	29
Cn1c(CS/C(N)=N/N=Cc2ccccc2)c(Br)c(=O)n1-c1ccccc1	/	/	/	14	/	/	/	/	/	/	/
CC(C)c1ccc(C(=O)Nc2cccnc2)cc1	3	36	28	1	73*	71*	62*	58*	88*	79*	32
O=C(Nc1ccc(N2CCCCC2)cc1)c1cncc(Br)c1	4	30	22	5	-36	52*	48	38	62*	68*	8
CC(C)c1cc(C(=O)Nc2cccnc2)no1	-1	40	13	2	62*	63*	61*	56*	86*	88*	65*
O=C(NCCCNC1CCCCC1)c1ccc(C=NO)nc1	/	/	/	5	/	/	/	/	/	/	/
COc1ccc(C(=O)n2c(N)nc3ccccc32)cc1OC	-2	-13	-7	5	10	-10	/	/	/	/	/
CC(=O)Nc1ccc(NC(=O)C(C)OC(=O)CCCN=C2NS(=O)(=O)c3ccccc32)cc1 (centres undefined)	-2	-5	2	1	-6	-15	/	/	/	/	/
Cc1nc2nc(-c3ccccc3)cc(=O)n2[nH]1	1	36	3	2	3	55*	57*	52*	84*	85*	66*
Cc1ccc(N2CCN(N=C/C(Cl)=C/c3ccccc3)CC2)cc1	/	/	/	6	/	/	/	/	/	/	/
Cc1ccccc1C(=O)O/N=C(\N)c1ccccc1	2	93*	13	-1	95*	100*	97*	98*	102*	98*	96*
Cc1ccc(C(=O)ONc2ccc(N=O)cc2)cc1	4	98*	26	6	96*	100*	30	101*	104*	90*	31
Cc1cccc(NC2=C(NCCO)C(=O)c3ccccc3C2=O)c1	-18	7	17	8	15	-1	/	/	/	/	/
Cc1nn(-c2ccccc2)c(Cl)c1C=NNC(=O)c1ccco1	/	/	/	5	/	/	/	/	/	/	/
CCN(c1ccccc1)S(=O)(=O)c1ccc(Cl)c(NC(=O)COC(=O)c2ccc(O)cc2)c1	2	0	16	1	11	5	/	/	/	/	/
Nc1ccc2nn(-c3ccccc3)nc2c1	-30	66*	-410	i	74*	43	-5	65*	82*	62*	31
O=C(NN=Cc1cccn1-c1ccc([N+](=O)[O-])cc1)c1cccnc1	/	/	/	12	/	/	/	/	/	/	/
COc1ccc(C(=O)NCC(=O)OCc2csc(-c3ccccc3)n2)cc1	0	-10	9	4	-12	-1	/	/	/	/	/
CCc1ccc2oc(-c3cccc(N)c3)nc2c1	-2	95*	-284	-138	96*	98*	42	98*	102*	94*	96*
Cc1c(C(=O)Nc2ccc(N3CCOCC3)cc2)oc2ccccc12	0	32	13	1	70*	67*	12	59*	62*	54*	11
SMILES	SENP1 FRET inh	SENP8 block-1	SENP8 block-2	UCH37 DUB inh	SENP6 block	SENP7 inh	SENP8 conf	SENP6 confirm	SENP7 conf	Casp3 select	Luc interf
COc1cccc(C(=O)Nc2cccc(OCC(=O)O)c2)c1	0	19	5	1	46	58*	53*	49	81*	84*	56*
COCCNC(=S)Nc1ccc2nsnc2c1	47	-9	-70	6	-11	2	/	/	/	/	/
O=C(COc1ccccc1[N+](=O)[O-])NN=C/C=C/c1ccco1	/	/	/	4	/	/	/	/	/	/	/
CCOC(=O)NN=C/C(Cl)=C/c1ccccc1	/	/	/	3	/	/	/	/	/	/	/
COc1ccc(C=NNC(=O)CNc2c(Br)cc(C)cc2Br)c(C(=O)O)c1OC	/	/	/	0	/	/	/	/	/	/	/
O=C(Nc1ccnc(=O)[nH]1)c1sc2ccccc2c1Cl	-3	52*	-78	0	74*	54*	2	-2	7	11	4
CN(C)/C=C(\C#N)c1nc2ccccc2[nH]1	-26	-6	0	9	-4	6	/	/	/	/	/
CCCc1cc(C(=O)Nc2ccc(F)c(Cl)c2)no1	1	90*	12	0	93*	93*	92*	93*	100*	89*	82*
COc1ccc(OC)c(/C(C)=N/Nc2ccc(C(=O)O)cc2)c1	1	3	-8	/	-6	7	/	/	/	/	/
CN1CCc2c(sc(N=Cc3ccco3)c2C(N)=O)C1	/	/	/	-12	/	/	/	/	/	/	/
O=C(NN=Cc1cnc(N2CCOCC2)s1)c1ccccc1	/	/	/	6	/	/	/	/	/	/	/
O=C(O)c1cccnc1Nc1ccc(Cl)cc1	2	56*	18	6	66*	21	72*	70*	85*	72*	74*
CCN(CC)c1ccc(C=NNC(=O)CCC(=O)NCc2ccccc2)c(O)c1	/	/	/	-22	/	/	/	/	/	/	/
COc1ccc(-c2[nH]n(-c3ccc([N+](=O)[O-])cc3)c(=O)c2C=NCc2ccc(F)cc2)cc1	20	-5	10	11	-1	4	/	/	/	/	/
COC(=O)c1sccc1-c1ccc(C(N)=O)o1	/	4	/	/	-8	-2	/	/	/	/	/
c1ccc(-c2noc(-c3cccnc3)n2)nc1	2	23	10	5	2	57*	51*	48	78*	85*	58*
COc1cc(C=NN2CCN(C3c4ccccc4-c4ccccc43)CC2)cc(OC)c1O	/	/	/	1	/	/	/	/	/	/	/
